Reference: ChEMBL document CHEMBL1151695, “Design, synthesis and preliminary pharmacological evaluation of new analogues of DM232 (unifiram) and DM235 (sunifiram) as cognition modulators” (Bioorg Med Chem, 2008)

Experiments:
[1] = tested on: Mus musculus; experiment: Antiamnesic activity in scopolamine-induced mouse assessed as latency time to enter dark room in retention session at 30 mg/kg, ip treated 20 mins before training session by passive avoidance test; format: functional; conditions: route intraperitoneal
Method in brief: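 Mouse step-through passive avoidance in a two-compartment box (lit and dark, guillotine door); entry into the dark side is punished by a fall from 40 cm into a 10 °C water bath. Drug given ip 20 min before training. Scopolamine 1.5 mg/kg given immediately after training. Retention tested the next day, read as latency to enter the dark room. Mice not entering within 60 s at training were excluded.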

[2] = tested on: Mus musculus; experiment: Antiamnesic activity in ip dosed mouse assessed as reversal of scopolamine-induced memory loss treated 20 mins before training session by passive avoidance test; format: functional; conditions: read-out: MED
Method in brief: (§1)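 Step-through passive avoidance in mice: lit and dark compartments joined by a guillotine door. Entering the dark side drops the mouse 40 cm into 10 °C water, a non-painful punishment. Mice not entering within 60 s at training were excluded. Compound given ip at 1:10 dilution steps […], 20 min before training. Vehicle was saline or saline/DMSO 4:1. Scopolamine 1.5 mg/kg ip immediately after punishment. Retention tested next day. MED is the lowest dose reversing amnesia.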

[3] = tested on: Mus musculus; experiment: Antiamnesic activity in scopolamine-induced mouse assessed as latency time to enter dark room in training session at 30 mg/kg, ip treated 20 mins before training session by passive avoidance test; format: functional; conditions: route intraperitoneal
[4] = tested on: Mus musculus; experiment: Effect on passive avoidance in mouse assessed as latency time to enter dark room in training session at 0.01 mg/kg, ip treated 20 mins before training session; format: functional; conditions: route intraperitoneal
Method in brief: (§2)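 Same step-through passive avoidance without scopolamine. Punishment is a 40 cm fall into 10 °C water on entering the dark room. Mice not entering within 60 s at training were excluded. Compound given ip at 1:10 dilution steps, 20 min before training, in saline or saline/DMSO 4:1. Controls received an extra saline injection right after training. Latency to enter the dark room recorded at training and at next-day retention.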

[5] = tested on: Mus musculus; experiment: Antiamnesic activity in scopolamine-induced mouse assessed as latency time to enter dark room in retention session at 0.001 mg/kg, ip treated 20 mins before training session by passive avoidance test; format: functional; conditions: route intraperitoneal; method in brief: as §1
[6] = species on record: Mus musculus; experiment: Effect on passive avoidance in mouse treated 20 mins before training session; format: functional; conditions: read-out: MED; method in brief: as §2
[7] = species on record: Mus musculus; experiment: Toxicity in mouse assessed as spontaneous motility and inspection activity after 5 mins by hole board test; format: organism-based; conditions: in vivo
Method in brief: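 Hole-board: 40 cm square plane with 16 holes of 3 cm, arranged 4×4. Each mouse placed centrally and free to move for […]. Photocells counted locomotion (spontaneous motility) and hole exploration, both as counts in 5 min. Compared with saline-treated mice.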

[8] = tested on: Mus musculus; experiment: Effect on passive avoidance in mouse assessed as latency time to enter dark room in retention session at 0.01 mg/kg, ip treated 20 mins before training session; format: functional; conditions: route intraperitoneal; method in brief: as §2
[9] = tested on: Mus musculus; experiment: Antiamnesic activity in scopolamine-induced mouse assessed as latency time to enter dark room in training session at 0.001 mg/kg, ip treated 20 mins before training session by passive avoidance test; format: functional; conditions: route intraperitoneal; method in brief: as §1
[10] = species on record: Mus musculus; experiment: Toxicity in mouse assessed as motor coordination after 45 mins by rotarod test; format: organism-based; conditions: in vivo, 0.75 h
Method in brief: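 Rota-rod: rod 30 cm long, 15 cm above the base, split into five sections, rotating at 16 rpm. Falls counted over 30 s. Mice with fewer than 3 or more than 6 falls in the pretest were rejected. Performance measured at pretest and 15, 30 and 45 min after test start. Compared with saline-treated mice.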

Structure (SMILES): NC(=O)CN1CCCC1=O [PIRACETAM]
- Activity [1]: 108.8 s
- minimal effective dose [2]: 30 mg/kg
- Activity [3]: 17.6 s

Structure (SMILES): CCC(=O)N1CCN(C(=O)c2ccccc2)CC1 [SUNIFIRAM]
- Activity [4]: 18.1 s
- Activity [5]: 91.5 s
- minimal effective dose [6]: 0.01 mg/kg
- Activity [7]: Non-toxic
- minimal effective dose [2]: 0.001 mg/kg
- Activity [8]: 126.7 s
- Activity [9]: 20.5 s
- Activity [10]: Non-toxic

Structure (SMILES): O=C1CCC2CN(S(=O)(=O)c3ccc(F)cc3)CCN12 (centres undefined) [UNIFIRAM]
- Activity [4]: 15.4 s
- Activity [5]: 104.4 s
- minimal effective dose [6]: 0.01 mg/kg
- Activity [7]: Non-toxic
- minimal effective dose [2]: 0.001 mg/kg
- Activity [8]: 131.6 s
- Activity [9]: 19.7 s
- Activity [10]: Non-toxic
